Test results as given in ChEMBL document CHEMBL1122464 (J Med Chem, 1983).
Calls of active or inactive are those of the source. The calls are words filed in the database; no cut-off is given here.

Assays:
[1] = Chromatographic measure of drug lipophilicity; type: physicochemical
L1210 = assay: Reduce in the cell count when drug added to the murine L1210 leukemia cell cultures for 70 h; type: functional; details: Mus musculus, L1210, 70 h; read-out: ID50 (the source's name)
P388 [2] = assay: Optimal dose administered intraperitoneally in; type: functional, Mus musculus
[3] = Half life of the drug was determined in the presence of 2-mercaptoethanol; type: ADME; details: solution containing 2-mercaptoethanol
[4] = Acid dissociation constant was determined; type: ADME
In short: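 Acridine pKa measured spectrophotometrically in 20% aqueous DMF. Values in parentheses were not measured directly: they were obtained by subtracting 0.25 pKa unit from values determined for the corresponding de-1'-NHSO2CH3 derivatives.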

P388 [5] = assay: Percent increase in the life span of treated mice over a group of control mice injected with p388 tumor alone when administered intraperitoneally (>500) as a solution in 0.1 mL of 30%,v/v, ethanol/water; Inactive; type: functional; details: Mus musculus
Nucleic Acid = assay: Binding constant to poly (dA-dT) was determined in calf thymus DNA by a fluorometric method; type: functional
P388 [6] = assay: Percent increase in the life span of treated mice over a group of control mice injected with p388 tumor alone when administered intraperitoneally (9) as a solution in 0.1 mL of 30%,v/v, ethanol/water; type: functional, Mus musculus

Rm [1] | IC50 (L1210) [nM] | half-life [3] [min] | pKa [4] | SMILES | OD (P388 [2]) [mg/kg/day] | ILS (P388 [5]) | K (Nucleic Acid) [M⁻¹] | ILS (P388 [6]) [%]
0.41 | > 10000 | > 70 | 7.6 | Cc1cc(NS(C)(=O)=O)cc(C)c1Nc1c2ccccc2nc2ccccc12 |  | inactive |  | 
0.15 | 100 | 54 |  | Cc1cc(NS(C)(=O)=O)ccc1Nc1c2ccccc2nc2ccccc12 |  |  | 380000 | 
0.36 | 4900 | > 70 | 7.63 | COc1cc(NS(C)(=O)=O)cc(OC)c1Nc1c2ccccc2nc2ccccc12 |  | inactive |  | 

SMILES | Rm [1] | IC50 (L1210) [nM] | half-life [3] [min] | pKa [4] | OD (P388 [2]) [mg/kg/day] | ILS (P388 [5]) | K (Nucleic Acid) [M⁻¹] | ILS (P388 [6]) [%]
CS(=O)(=O)Nc1ccc(Nc2c3ccccc3nc3ccccc23)cc1 | 0 | 35 | 0.92 |  | 66 |  |  | 
COc1cc(NS(C)(=O)=O)ccc1Nc1c2ccccc2nc2ccccc12 [AMSACRINE] | 0.18 |  | 1.8 |  |  |  | 290000 | 111
